SMILES strings stand for the structures. Bounds are passed on as bounds.

The test system of one data set is Mus musculus. The data set is described as follows: Toxicity in Plasmodium berghei ANKA infected C57BL/6 mouse assessed as effect on longevity at 100 mg/kg, po administered 24 hrs post-infection measured after 3 days. It is filed as organism-based. As to conditions: in vivo, 72 h. Also noted: dose 100 mg/kg, route oral.
A further data set deals with Plasmodium falciparum. The data set is described as follows: Antimalarial activity against Plasmodium falciparum NF54. It is filed as functional, organism-based.
Data set [1] relates to Plasmodium berghei. Put plainly: Antimalarial activity against Plasmodium berghei ANKA infected in C57BL/6 mouse assessed as host survival at 100 mg/kg, po administered 24 hrs post-infection (reference value: 6.8 days). In kind it is functional.
Data set [2] has as its system Plasmodium berghei. The data set is described as follows: Antimalarial activity against Plasmodium berghei ANKA infected in C57BL/6 mouse assessed as host survival at 15 mg/kg, po administered 24 hrs post-infection (reference value: 6.8 days). In kind it is functional.
The subject of data set [3] is Plasmodium berghei. Put plainly: Antimalarial activity against Plasmodium berghei ANKA infected in C57BL/6 mouse assessed as decrease in parasitemia at 15 mg/kg, po administered 24 hrs post-infection measured after 3 days by Giemsa microscopy relative to vehicle treated control. Also noted: scale not given: the % may be the effect or the level left. It is filed as functional. A digest of the protocol:
(§1)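 Male C57BL/6J mice, 5 weeks old, about 20 g, infected i.p. on day 0 with 5 × 10⁷ P. berghei ANKA-parasitized erythrocytes. At 24 h post-infection, four mice per group received one oral dose in 7:3 Tween 80:ethanol diluted in water: trioxane 6 mg/kg plus mefloquine HCl 18 mg/kg, or trioxane 7.5 mg/kg plus mefloquine HCl 15 mg/kg. Untreated infected controls were included. Blood parasitemia was read by Giemsa microscopy.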

The subject of data set [4] is Plasmodium berghei. The data set is described as follows: Antimalarial activity against Plasmodium berghei ANKA infected in C57BL/6 mouse assessed as host survival at 18 mg/kg, po administered 24 hrs post-infection (reference value: 6.8 days). In kind it is functional.
The subject of data set [5] is Plasmodium berghei. The data set is described as follows: Antimalarial activity against Plasmodium berghei ANKA infected in C57BL/6 mouse assessed as decrease in parasitemia at 18 mg/kg, po administered 24 hrs post-infection measured after 3 days by Giemsa microscopy relative to vehicle treated control. It is filed as functional. Also noted: scale not given: the % may be the effect or the level left. Put shortly:
as §1

Turning to `CSc1cccc(NC(=O)CC[C@H]2O[C@@H]3O[C@@]4(C)CC[C@H]5[C@H](C)CC[C@@H]([C@H]2C)[C@@]35OO4)c1`, the Activity result with Mus musculus is “Non-toxic”. In the data set on Plasmodium falciparum, this molecule had an EC50 of 9.1 nM. The Survival with Plasmodium berghei [1] turned out to be 15 days. Consider `CSc1cc(NC(=O)CC[C@H]2O[C@@H]3O[C@@]4(C)CC[C@H]5[C@H](C)CC[C@@H]([C@H]2C)[C@@]35OO4)cc(SC)c1`, for which the Activity result in the data set on Mus musculus was “Non-toxic”. In the data set on Plasmodium falciparum, this molecule came in with an EC50 of 6.5 nM. The Survival in the data set on Plasmodium berghei [1] turned out to be 7.5 days. Consider `C[C@H]1[C@@H](CCC(=O)Nc2cccc([S@+](C)[O-])c2)O[C@@H]2O[C@@]3(C)CC[C@H]4[C@H](C)CC[C@@H]1[C@@]24OO3`, for which the EC50 in the data set on Plasmodium falciparum came out at 23 nM. In the data set with Plasmodium falciparum, `C[C@H]1[C@@H](CCC(=O)Nc2cccc([S@@+](C)[O-])c2)O[C@@H]2O[C@@]3(C)CC[C@H]4[C@H](C)CC[C@@H]1[C@@]24OO3` displayed an EC50 of 29 nM. `C[C@H]1[C@@H](CCC(=O)Nc2cccc(S(C)(=O)=O)c2)O[C@@H]2O[C@@]3(C)CC[C@H]4[C@H](C)CC[C@@H]1[C@@]24OO3` returned an EC50 in the data set on Plasmodium falciparum of 21 nM. For the molecule `O[C@@H](c1cc(C(F)(F)F)nc2c(C(F)(F)F)cccc12)[C@H]1CCCCN1` (relative stereo) [(S,R)-MEFLOQUINE], the Survival with Plasmodium berghei [2] turned out to be 15.5 days; in the data set with Plasmodium berghei [4] it was 19.8 days. For the same molecule, the Activity in the data set with Plasmodium berghei [3] and in the data set on Plasmodium berghei [5] was >99.9% throughout. `C[C@@H]1CC[C@H]2[C@@H](C)C(=O)O[C@@H]3O[C@@]4(C)CC[C@@H]1[C@]32OO4` [ARTEMISININ] gave an EC50 with Plasmodium falciparum of 10 nM.

As to `CCCCN(CCCC)CC(O)c1cc(Cl)cc2c1-c1ccc(Cl)cc1/C2=C/c1ccc(Cl)cc1` (stereo not given) [LUMEFANTRINE], the Activity with Plasmodium berghei [5] is >99.9%.

Source of the values: ChEMBL document CHEMBL1944586, “Malaria-infected mice are completely cured by one 6 mg/kg oral dose of a new monomeric trioxane sulfide combined with mefloquine” (J Med Chem, 2012).
